Reference: ChEMBL document CHEMBL1150125, “Antiplasmodial activity of alkaloids from various strychnos species” (J Nat Prod, 2002)

Key:
[1] = Selectivity index, ratio of IC50 for human HCT116 cells to IC50 for chloroquine-sensitive Plasmodium falciparum FCA 20/ Ghana; assay type: toxicity, cell-based, HCT-116; conditions: HCT116 cells versus Plasmodium falciparum FCA 20/Ghana, read-out: Ratio IC50
Summary of the method: (§1)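 Selectivity index = IC50 in HCT-116 cells / IC50 in P. falciparum. Cell IC50: 5000 HCT-116 cells per well with drug, DMSO controls, 72 h incubation, then WST-1 for 30 min at 37 °C. Absorbance read against a cell-free blank and expressed as percent of control. Two independent experiments, each in triplicate, means ± SEM.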

Plasmodium falciparum [2] = experiment: Antiplasmodial activity against chloroquine-resistant Plasmodium falciparum FCB1-R/Colombia by [3H]hypoxanthine uptake; assay type: functional, organism-based
Summary of the method: (§2)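 Asexual erythrocytic stages kept in continuous culture (Trager and Jensen method). Each sample run as eight 4-fold dilutions, final 20 to 0.0012 µg/mL, in duplicate. IC50 and IC90 derived; number of independent experiments per value given separately.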

Plasmodium falciparum [3] = experiment: Antiplasmodial activity against chloroquine-resistant Plasmodium falciparum W2/Indochina by [3H]hypoxanthine uptake; assay type: functional, organism-based; summary of the method: as §2
HCT-116 = experiment: Cytotoxicity against human HCT116 cells after 72 hrs by WST1 assay; assay type: cell-based; conditions: HCT-116, 72 h
Summary of the method: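 HCT-116 colon cancer cells were seeded at 5000 per well in medium containing the test drugs, with matched DMSO controls. After 72 h, WST-1 was added for 30 min at 37 °C. Absorbance was read against a cell-free medium plus WST-1 blank and expressed as percent of control. Two independent experiments were run, each in triplicate, and means ± SEM were calculated.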

Plasmodium falciparum [4] = experiment: Antiplasmodial activity against chloroquine-sensitive Plasmodium falciparum FCA 20/ Ghana by [3H]hypoxanthine uptake; assay type: functional, organism-based; summary of the method: as §2
[5] = Selectivity index, ratio of IC50 for human HCT116 cells to IC50 for moderately chloroquine-resistant Plasmodium falciparum FCB1-R/Colombia; assay type: toxicity, cell-based, HCT-116; conditions: HCT116 cells versus Plasmodium falciparum FCB1-R/Colombia, read-out: Ratio IC50; summary of the method: as §1
[6] = Selectivity index, ratio of IC50 for human HCT116 cells to IC50 for chloroquine-resistant Plasmodium falciparum W2/Indochina; assay type: toxicity, cell-based, HCT-116; conditions: HCT116 cells versus Plasmodium falciparum W2/Indochina, read-out: Ratio IC50; summary of the method: as §1
Plasmodium falciparum [7] = experiment: Antiplasmodial activity against chloroquine-sensitive Plasmodium falciparum FCA 20/ Ghana at 50 uM; conditions: read-out: INH
[8] = Plasmodium falciparum, FCB1-R/Colombia
[9] = Plasmodium falciparum, W2/Indochina
[10] = Plasmodium falciparum, FCA 20/ Ghana

Row | Compound | selectivity ratio [1] | IC50 (Plasmodium falciparum [2]; [8]) [nM] | IC90 (Plasmodium falciparum [2]; [8]) [nM] | IC50 (Plasmodium falciparum [3]; [9]) [nM] | IC90 (Plasmodium falciparum [3]; [9]) [nM] | IC50 (HCT-116) [nM] | IC50 (Plasmodium falciparum [4]; [10]) [nM] | IC90 (Plasmodium falciparum [4]; [10]) [nM] | selectivity ratio [5] | selectivity ratio [6] | IC50 (Plasmodium falciparum [2]) [nM] | IC90 (Plasmodium falciparum [2]) [nM] | IC50 (Plasmodium falciparum [3]) [nM] | IC90 (Plasmodium falciparum [3]) [nM] | IC50 (Plasmodium falciparum [4]) [nM] | IC90 (Plasmodium falciparum [4]) [nM] | inhibition at 50 µM (Plasmodium falciparum [7]) [%]
1 | C/C=C1/CN2[C@@H](C3=C[C@@H]4[C@@H]5N(C3=O)c3ccccc3[C@@]53CCN5C/C(=C/CO)[C@@H]4C[C@H]53)C[C@@]34c5ccccc5N5C(=O)CC=C([C@H]1C[C@H]23)[C@H]54 | 19.1 | 207 | 1470 | 140 | 1350 | 16200 | 847 | 4350 | 78.3 | 115 |  |  |  |  |  |  | 
2 | C/C=C1\CN2CC[C@]34c5ccccc5N5[C@H]3[C@@H]([C@H]3O[C@@H]5[C@]5(OC)[C@@H]6N3c3ccccc3[C@@]63CCN6C/C(=C\C)[C@@H]5C[C@H]63)[C@H]1C[C@H]24 | 45.3 | 1540 | 9520 | 122 | 2840 | 24500 | 540 | 2530 | 15.9 | 200 |  |  |  |  |  |  | 
3 | C/C=C1\CN2CC[C@]34c5ccccc5N5[C@@H]6O[C@H]([C@H]([C@H]53)[C@H]1C[C@H]24)N1c2ccccc2[C@]23CCN4C/C(=C/C)[C@H](C[C@H]42)[C@H]6[C@H]13 (stereo in doubt; 52) [MATOPENSINE] | 9.59 |  |  |  |  | 12000 |  |  | 33.1 | 49.5 | 362 | 4110 | 243 | 7740 | 1250 | 6630 | 
4 | CC [ETHANE] |  |  |  |  |  |  |  |  |  |  |  |  |  |  |  |  | < 30
5 | CC[C@H]1CN2CCC3c4ccc(O)c([C@@H]5CCCN5C)c4NC3[C@@H]2C[C@@H]1C[C@H]1c2[nH]c3ccccc3c2CCN1C (stereo partly specified) [ISOSTRYCHNOPENTAMINE] | 62.3 | 104 | 386 | 152 | 628 | 7470 | 120 | 450 | 71.8 | 49.1 |  |  |  |  |  |  | 
6 | C/C=C1/CN2CCc3c([nH]c4ccccc34)[C@@H]2C[C@@H]1C1=CN2c3ccccc3[C@@]34CCN5CC6=CCO[C@@H]1[C@@H]([C@H]23)[C@H]6C[C@H]54 [LONGICAUDATINE] | 4.59 | 560 | 3640 | 569 | 4830 | 4930 | 986 | 3870 | 8.81 | 7.96 |  |  |  |  |  |  | 
7 | CC[C@H]1CN2CCC3c4ccccc4NC3[C@@H]2C[C@@H]1C[C@H]1NCCc2c1[nH]c1ccccc21 (stereo partly specified) [OCHROLIFUANINE A] | 136 | 266 | 1020 | 492 | 1380 | 16100 | 118 | 495 | 60.7 | 32.8 |  |  |  |  |  |  | 
8 | CC[C@H]1CN2CCC3c4ccccc4NC3[C@H]2C[C@@H]1C[C@@H]1NCCc2c1[nH]c1ccccc21 (stereo partly specified) [OCHROLIFUANINE E] | 20.7 | 702 | 2420 | 1900 | 6760 | 5700 | 276 | 1490 | 8.12 | 3 |  |  |  |  |  |  | 
9 | O=C1C[C@@H]2OCC=C3CN4[C@@H](C5=C[C@@H]6[C@@H]7N(C5=O)c5ccccc5[C@@]75CCN7C/C(=C/CO)[C@@H]6C[C@H]75)C[C@]56c7ccccc7N1[C@H]5[C@@H]2[C@H]3C[C@H]46 [STRYCHNOGUCINE B] | 24.3 | 529 | 2240 | 85 | 358 | 15000 | 617 | 3790 | 28.3 | 176 |  |  |  |  |  |  | 
